Experimental data as given in PubChem BioAssay.
Active and inactive are the calls of the source.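 Rule for the calls, unless noted: active = inhibition of the reporter signal at or above 50%; inactive = inhibition below 50%.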

How the values were obtained:
[1] = inhibitors of TNFa-induced NFkB p65 translocation, primary screen, imaging, HUVEC, MLSMR starter and 10KST1 sets (AID 438;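 active = inhibition above 20% together with a positive visual image hit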;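 note: compound added about 3h40 before a 20 min TNFalpha stimulation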;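 for inhibition: signal is the nuclear over cytoplasmic p65 intensity ratio per well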); details: HUVEC TNFa-induced p65 nuclear translocation; cell count: measured here: nuclei count (cytotoxicity indicator), at 2.08 µM; inhibition: at 2 µM, stronger effect = higher value, 0% TNFa-plus-vehicle, 100% no-TNFa wells
[2] = inhibitors of mutant huntingtin aggregation, primary screen, imaging, exon1htt(103Q)mCFP cells, high-content imaging (AID 483;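 active = visual image review flags a hit and inhibition of aggregation exceeds 20%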;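 note: compound exposure lasted 3 days before fixation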;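 for nuclei count: percent of the per-plate median nuclei count of sample wells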); details: exon1htt(103Q)mCFP cell line, aggregate imaging, at 2 µM; inhibition of aggregation: stronger effect = higher value; nuclei count: measured here: cell count, toxicity
[3] = inhibitors of E-selectin induction by TNFa, primary screen, imaging, HUVEC, immunofluorescence, MLSMR starter and 10KST1 sets (AID 487;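 active = visually confirmed hit in the image check and inhibition above 20%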;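 for inhibition: signal is fraction of cell area covered by stained E-selectin grains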;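 for nuclei count: 100% = median nuclei count of all wells on the same plate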); details: HUVEC TNFalpha-induced E-selectin immunofluorescence imaging, at 2 µM; inhibition: stronger effect = higher value; nuclei count: measured here: cell number, toxicity
[4] = molecular target: Voltage-gated potassium channel subunit beta-2 (Rattus norvegicus) (UniProt P62483); assay: KvBeta enzyme negative modulators, primary screen, biochemical, NADPH fluorescence (AID 622;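 active = fluorescence slope higher than the sample average by over 3 SD, cut at about -0.22 in these data, passing the limit was not always enough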;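 note: slope of raw intensity against log time taken from 70 to 1610 s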); details: recombinant KvBeta, 4-cyanobenzaldehyde reduction, at 10 µM, stronger effect = higher value
Sequence of Voltage-gated potassium channel subunit beta-2 (Rattus norvegicus) (P62483 whole entry, looked up): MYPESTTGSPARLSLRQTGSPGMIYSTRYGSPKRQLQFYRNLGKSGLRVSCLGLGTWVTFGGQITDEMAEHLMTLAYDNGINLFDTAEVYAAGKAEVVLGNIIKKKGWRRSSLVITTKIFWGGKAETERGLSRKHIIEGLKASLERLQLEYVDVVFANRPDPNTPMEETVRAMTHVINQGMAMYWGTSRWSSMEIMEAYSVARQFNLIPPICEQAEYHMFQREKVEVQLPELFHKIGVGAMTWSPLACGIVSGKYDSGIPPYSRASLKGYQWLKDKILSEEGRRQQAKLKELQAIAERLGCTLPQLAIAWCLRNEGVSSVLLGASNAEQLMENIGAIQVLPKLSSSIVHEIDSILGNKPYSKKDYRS

[5] = molecular target: Voltage-gated potassium channel subunit beta-2 (Rattus norvegicus) (UniProt P62483); assay: KvBeta positive modulators, primary screen, biochemical, NADPH fluorescence (AID 623;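 active = NADPH fluorescence slope more negative than the mean of all samples by about 3 SD, 99.7% confidence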;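 note: fluorescence intensity change per second fitted from 20 to 320 s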); details: Recombinant KvBeta, NADPH fluorescence decrease slope, 10 min; at 10 µM; stronger effect = lower value
[6] = molecular target: Muscarinic acetylcholine receptor M4 (Homo sapiens) (UniProt P08173); assay: compounds altering M4/GIRK thallium flux, either direction, primary screen, M4 allosteric agonist project, cell-based, HEK293 M4/GIRK, BTC-AM (AID 625;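 active = fluorescence slope after compound addition differing from the mean of all tested samples at 99.7% confidence, mostly higher but some lower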;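 note: thallium influx through GIRK channels coupled to M4 in HEK293 cells with BTC-AM dye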); details: at 10 µM, actives lie on both sides
Sequence of Muscarinic acetylcholine receptor M4 (Homo sapiens) (P08173 whole entry, looked up): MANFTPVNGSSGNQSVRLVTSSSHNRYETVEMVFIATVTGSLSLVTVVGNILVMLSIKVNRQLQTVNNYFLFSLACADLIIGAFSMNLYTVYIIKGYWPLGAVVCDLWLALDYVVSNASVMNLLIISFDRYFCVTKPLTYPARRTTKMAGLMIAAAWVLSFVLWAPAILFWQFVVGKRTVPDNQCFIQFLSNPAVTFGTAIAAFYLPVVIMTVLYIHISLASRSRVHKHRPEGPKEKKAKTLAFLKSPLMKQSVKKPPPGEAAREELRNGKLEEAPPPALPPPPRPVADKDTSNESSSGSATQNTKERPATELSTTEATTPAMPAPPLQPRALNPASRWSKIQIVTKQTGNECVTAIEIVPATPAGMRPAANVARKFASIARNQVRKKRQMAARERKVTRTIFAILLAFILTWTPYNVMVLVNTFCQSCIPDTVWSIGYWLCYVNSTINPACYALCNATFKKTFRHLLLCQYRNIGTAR
Method in brief: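 System: HEK293 cells with M4 receptor and GIRK channels | Incubation: Cells overnight at 37 °C, BTC-AM loading 1 h, reads 2 min total | Technique: Kinetic BTC-AM fluorescence sampled at 1 Hz, 10 s pre-addition baseline | Measure: Post-addition slope, 15–24 s, of baseline-normalized fluorescence | Control set: Carbachol positive, DMSO negative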

[7] = inhibitors of Sendai virus-induced IRF3 signaling, primary screen, TLR/RLR signaling modifier project, cell-based, Sendai virus stimulus, luciferase, 10K MLSCN set (AID 602276;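 active = inhibition at or above 50% at 10 µM; inactive = inhibition below 50%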;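 note: firefly luciferase from ISG56 promoter only with Renilla not read in this screen; 0% = Sendai virus plus DMSO and 100% = medium plus DMSO without virus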); details: HEK293 RL24 IRF3 luciferase reporter, at 10 µM, stronger effect = higher value
[8] = inhibitors of poly I:C-induced TLR3 signaling, primary screen, cell-based, poly I:C stimulus, luciferase, 10K MLSCN set (AID 602277); details: HEK293-TLR3 RL24 IRF3 luciferase reporter, at 10 µM, stronger effect = higher value

SMILES	cell count [1]	inhibition [1]	inhibition of aggregation [2]	nuclei count [2] [%]	inhibition [3]	nuclei count [3] [%]	fluorescence slope [4]	NADPH fluorescence slope [5]	fluorescence slope [6]	inhibition [7]	inhibition [8]
O=C(Cn1nnc(-c2cccs2)n1)OC1CCCCC1	298	-4.7% (inactive)	-0.1% (inactive)	98.6	-108% (inactive)	108	-0.547 (inactive)	-9.5e-06 (inactive)	0.00395 (inactive)	11.6% (inactive)	5.67% (inactive)
Cc1nc(NC2=NCN(CCc3ccccc3)CN2)nc2c(C)cccc12	428	46.4% (active)	-2.2% (inactive)	79.5	-18.7% (inactive)	104	-0.457 (inactive)	-1.3e-05 (inactive)	0.0048 (inactive)	27.7% (inactive)	28.3% (inactive)
CCN(C(=O)c1cc2cc3ccc(C)cc3nc2o1)c1ccc(OC)cc1	225	-1.3% (inactive)	0.1% (inactive)	107	-11% (inactive)	106	-0.431 (inactive)	-1.6e-05 (inactive)	0.00704 (inactive)	-25.1% (inactive)	-79.8% (inactive)
CCCn1c2c(c(O)c(C(=O)NC)c1=O)CCCC2	323	3.4% (inactive)	-3.3% (inactive)	101	-40.9% (inactive)	112	-0.566 (inactive)	-6.4e-05 (inactive)	0.00821 (inactive)	26.6% (inactive)	25.6% (inactive)
COc1cccc(C(c2nnnn2Cc2ccccc2)N2CCN(C(=O)c3ccco3)CC2)c1OC (centres undefined)	414	4.3% (inactive)	5% (inactive)	69.9	-195% (inactive)	161	-0.473 (inactive)	-2e-05 (inactive)	0.00486 (inactive)	8.65% (inactive)	11.2% (inactive)
Cc1ccc(NC(=O)CNc2cccc(C)c2C)c(C)c1	505	2.5% (inactive)	-48.7% (inactive)	12.5	-54.3% (inactive)	107	-0.517 (inactive)	-7.1e-05 (inactive)	0.00498 (inactive)	5.56% (inactive)	-4.35% (inactive)
COC(=O)C(C)C1Sc2ccccc2NC1=O (centres undefined)	306	3.6% (inactive)	-4.9% (inactive)	89.5	-37.7% (inactive)	131	-0.28 (inactive)	-5.2e-05 (inactive)	0.00684 (inactive)	12.5% (inactive)	-8.12% (inactive)
CCCn1c(SCC(=O)NCCc2ccccc2)nnc1-c1ccccn1	501	-7.9% (inactive)	12.6% (inactive)	103	-28.9% (inactive)	104	-0.543 (inactive)	-4.4e-05 (inactive)	0.00518 (inactive)	3.67% (inactive)	12.4% (inactive)
O=S(=O)(NCCCCCNS(=O)(=O)c1ccccc1)c1ccccc1	468	4.3% (inactive)	-5% (inactive)	104	-56.2% (inactive)	142	-0.547 (inactive)	-3.3e-05 (inactive)	0.00488 (inactive)	20.2% (inactive)	22.6% (inactive)
COc1cc(NC(=O)c2ccco2)c(OC)cc1NC(=O)CCC(=O)Nc1cc(C)cc(C)c1	534	-0.3% (inactive)	18.3% (inactive)	72.2	26.4% (inactive)	68.3	-0.279 (inactive)	6.9e-06 (inactive)	0.00626 (inactive)	16% (inactive)	27.3% (inactive)
CCCC(=O)Nc1ccccc1NC(=O)CCC	353	-5.6% (inactive)	-10.5% (inactive)	103	-23.8% (inactive)	109	-0.434 (inactive)	-6e-05 (inactive)	0.00516 (inactive)	14.4% (inactive)	15.4% (inactive)
O=C(Cc1ccccc1)Nc1nnc(-c2cccs2)s1	373	-5.4% (inactive)	-3.5% (inactive)	115	-11.8% (inactive)	130	-0.521 (inactive)	-1.2e-05 (inactive)	0.00894 (inactive)	7.41% (inactive)	-69.9% (inactive)
O=C(Nc1ccccc1C(=O)N1CCOCC1)c1ccncc1	389	0.7% (inactive)	5.4% (inactive)	107	-97.8% (inactive)	105	-0.579 (inactive)	-3.8e-05 (inactive)	0.00647 (inactive)	5.72% (inactive)	17.1% (inactive)
CCOC(=O)c1nnn(-c2nonc2N)c1CN1CCc2ccccc2C1	200	-3.9% (inactive)	-11.1% (inactive)	80.6	-18.4% (inactive)	108	-0.45 (inactive)	4.7e-05 (inactive)	0.00671 (inactive)	6.68% (inactive)	24.5% (inactive)
